Laboratory results from article PMC8482496 (ACS Omega, 2021).

Legend:
S. aureus ThrRS = target: T1, S. aureus ThrRS (Staphylococcus aureus, UniProt Q2FXP7); test: In vitro aminoacylation assay; assay type: biochemical; settings: read-out: inhibition of S. aureus ThrRS
T1 sequence (Q2FXP7 1-645): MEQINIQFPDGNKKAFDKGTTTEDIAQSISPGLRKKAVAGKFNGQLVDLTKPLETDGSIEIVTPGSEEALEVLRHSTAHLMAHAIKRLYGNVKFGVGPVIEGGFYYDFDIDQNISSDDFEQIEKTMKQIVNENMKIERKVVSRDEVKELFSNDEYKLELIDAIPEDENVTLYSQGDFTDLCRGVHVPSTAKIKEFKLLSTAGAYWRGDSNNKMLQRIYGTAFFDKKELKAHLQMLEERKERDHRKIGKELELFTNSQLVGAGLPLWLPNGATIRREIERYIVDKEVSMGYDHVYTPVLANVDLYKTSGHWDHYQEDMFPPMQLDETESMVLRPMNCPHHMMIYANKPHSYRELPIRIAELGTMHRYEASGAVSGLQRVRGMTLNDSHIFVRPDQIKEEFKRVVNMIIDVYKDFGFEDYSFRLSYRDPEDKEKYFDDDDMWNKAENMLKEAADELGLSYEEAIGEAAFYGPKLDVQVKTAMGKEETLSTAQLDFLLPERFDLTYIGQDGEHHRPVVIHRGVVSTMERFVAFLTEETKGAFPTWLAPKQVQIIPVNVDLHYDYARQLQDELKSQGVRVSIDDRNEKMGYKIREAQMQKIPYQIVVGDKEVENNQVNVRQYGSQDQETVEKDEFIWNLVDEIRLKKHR
Summary of the method: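 S. aureus ThrRS expressed in E. coli BL21(DE3)pLysS (0.25 mM IPTG, 3 h, 37 °C), purified on DEAE then heparin columns. Started with 10 mM ATP; 10 min, 37 °C; TCA-precipitated on filters, scintillation-counted; at least duplicates.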

HEK293 cells = test: MTT assay, cytotoxicity; assay type: cell-based, human; settings: at a concentration of 100 μM; 72 h
Summary of the method: (§1)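 HEK293 cells kept in DMEM with 10% FBS plus penicillin/streptomycin, 37 °C, 5% CO2. Seeded at 2 × 10^5 cells/mL and grown 24 h, then exposed 72 h to test compound in DMSO (final DMSO below 0.5%) at various concentrations. MTT (5 mg/mL solution) added for 4 h; formazan dissolved in DMSO, A540 read; viability expressed as percent of untreated control cells.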

MTT assay, cytotoxicity = assay type: cell-based, human; settings: human, HEK293 cells
Summary of the method: as §1

| inhibition at 100 µM (S. aureus ThrRS) | Compound | cytotoxicity toward HEK293 (HEK293 cells) | EC50 at 72 h (MTT assay, cytotoxicity) | decrease of the growth of HEK293 cells (HEK293 cells) |
| --- | --- | --- | --- | --- |
| 85.6% | Cc1ccc([N+](=O)[O-])cc1NC(=O)COc1ccccc1C(C)(C)C [compound 2, 2-(2-tert-butyl-phenoxy)-N-(2-methyl-5-nitro-phenyl)-acetamide] | not cytotoxic | – | – |
| 78.6% | Cc1cc(I)ccc1N1C(=O)CC(Sc2ncccc2C(=O)O)C1=O (stereo not drawn) [compound 11, 2-[1-(4-iodo-2-methyl-phenyl)-2,5-dioxo-pyrrolidin-3-ylsulfanyl]-nicotinic acid] | – | > 100 µM | 30% |
| 78.3% | CCOC(=O)c1c(-c2ccc(Cl)cc2)csc1NC(=O)CN1CC(C)OC(C)C1 (stereo not drawn) [compound 8, 4-(4-chloro-phenyl)-2-[2-(2,6-dimethyl-morpholin-4-yl)-acetylamino]-thiophene-3-carboxylic acid ethyl ester] | not cytotoxic | – | – |
| 88.5% | COc1ccc(C(=O)CSc2nc3ccc([N+](=O)[O-])cc3s2)cc1 [compound 1, 1-(4-methoxy-phenyl)-2-(6-nitro-benzothiazol-2-ylsulfanyl)-ethanone] | not cytotoxic | – | – |
